Laboratory results taken from ChEMBL document CHEMBL4689842, “EUbOPEN Chemogenomics Library wave 1” (2021).

System: U2OS
Assay: Multiplex assay against U2OS
Type: toxicity, cell-based
Conditions: human
Outline: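 Compound was added to live cells that had been stained at seeding with Hoechst33342, BioTracker Green Microtubule Cytoskeleton Dye, MitoTracker Red and Annexin V Alexa Fluor 680, and imaging followed on a CQ1 microscope at 37°C and 5% CO2. CellPathfinder machine-learning gating divided cells into Hoechst high-intensity objects or normal cells, normal cells into healthy, pyknosed or fragmented nuclei, and pyknosed cells into mitotic or apoptotic. Tubulin, mitochondrial-mass and membrane-permeability phenotypes are per cents of healthy-nucleus cells.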

[1] = 12 h, 1 µM, compound concentration 1 uM, replicate 1
[2] = 12 h, 1 µM, compound concentration 1 uM, replicate 2
[3] = 12 h, 10 µM, compound concentration 10 uM, replicate 1
[4] = 12 h, 10 µM, compound concentration 10 uM, replicate 2
[5] = 24 h, 1 µM, compound concentration 1 uM, replicate 1
[6] = 24 h, 1 µM, compound concentration 1 uM, replicate 2
[7] = 24 h, 10 µM, compound concentration 10 uM, replicate 1
[8] = 24 h, 10 µM, compound concentration 10 uM, replicate 2
[9] = 48 h, 1 µM, compound concentration 1 uM, replicate 1
[10] = 48 h, 1 µM, compound concentration 1 uM, replicate 2
[11] = 48 h, 10 µM, compound concentration 10 uM, replicate 1
[12] = 48 h, 10 µM, compound concentration 10 uM, replicate 2

CC(=O)c1cc(-c2cc(C(=O)NC3CC3)ccc2C)c2ncccn12
Population Apoptotic (%) [1]: 42% | Population Fragmented Nuclei (%) [1]: 6% | Population Healthy Nuclei (%) [1]: 84% | Population Hoechst High Intensity Objects (%) [1]: 5% | Population Membrane Permeable-Phenotype (%) [1]: 9% | Population Mitochondria Different-Phenotype (%) [1]: 8% | Population Mitotic Cells (%) [1]: 57% | Population Normal (%) [1]: 94% | Population Pyknosed Nuclei (%) [1]: 8% | Population Tubulin-Different-Phenotype (%) [1]: 14% | Total Cell Count [1]: 108 | Population Apoptotic (%) [2]: 66% | Population Fragmented Nuclei (%) [2]: 8% | Population Healthy Nuclei (%) [2]: 85% | Population Hoechst High Intensity Objects (%) [2]: 7% | Population Membrane Permeable-Phenotype (%) [2]: 2% | Population Mitochondria Different-Phenotype (%) [2]: 7% | Population Mitotic Cells (%) [2]: 33% | Population Normal (%) [2]: 92% | Population Pyknosed Nuclei (%) [2]: 6% | Population Tubulin-Different-Phenotype (%) [2]: 19% | Total Cell Count [2]: 73 | Population Apoptotic (%) [3]: 43% | Population Fragmented Nuclei (%) [3]: 7% | Population Healthy Nuclei (%) [3]: 79% | Population Hoechst High Intensity Objects (%) [3]: 6% | Population Membrane Permeable-Phenotype (%) [3]: 6% | Population Mitochondria Different-Phenotype (%) [3]: 9% | Population Mitotic Cells (%) [3]: 56% | Population Normal (%) [3]: 93% | Population Pyknosed Nuclei (%) [3]: 12% | Population Tubulin-Different-Phenotype (%) [3]: 16% | Total Cell Count [3]: 169 | Population Apoptotic (%) [4]: 60% | Population Fragmented Nuclei (%) [4]: 11% | Population Healthy Nuclei (%) [4]: 84% | Population Hoechst High Intensity Objects (%) [4]: 4% | Population Membrane Permeable-Phenotype (%) [4]: 3% | Population Mitochondria Different-Phenotype (%) [4]: 8% | Population Mitotic Cells (%) [4]: 40% | Population Normal (%) [4]: 95% | Population Pyknosed Nuclei (%) [4]: 5% | Population Tubulin-Different-Phenotype (%) [4]: 17% | Total Cell Count [4]: 52 | Population Apoptotic (%) [5]: 43% | Population Fragmented Nuclei (%) [5]: 4% | Population Healthy Nuclei (%) [5]: 89% | Population Hoechst High Intensity Objects (%) [5]: 4% | Population Membrane Permeable-Phenotype (%) [5]: 6% | Population Mitochondria Different-Phenotype (%) [5]: 5% | Population Mitotic Cells (%) [5]: 56% | Population Normal (%) [5]: 96% | Population Pyknosed Nuclei (%) [5]: 6% | Population Tubulin-Different-Phenotype (%) [5]: 17% | Total Cell Count [5]: 111 | Population Apoptotic (%) [6]: 0% | Population Fragmented Nuclei (%) [6]: 3% | Population Healthy Nuclei (%) [6]: 91% | Population Membrane Permeable-Phenotype (%) [6]: 3% | Population Mitochondria Different-Phenotype (%) [6]: 9% | Population Mitotic Cells (%) [6]: 100% | Population Normal (%) [6]: 95% | Population Pyknosed Nuclei (%) [6]: 5% | Population Tubulin-Different-Phenotype (%) [6]: 12% | Total Cell Count [6]: 70 | Population Apoptotic (%) [7]: 25% | Population Fragmented Nuclei (%) [7]: 15% | Population Healthy Nuclei (%) [7]: 66% | Population Hoechst High Intensity Objects (%) [7]: 2% | Population Membrane Permeable-Phenotype (%) [7]: 10% | Population Mitochondria Different-Phenotype (%) [7]: 5% | Population Mitotic Cells (%) [7]: 75% | Population Normal (%) [7]: 97% | Population Pyknosed Nuclei (%) [7]: 18% | Population Tubulin-Different-Phenotype (%) [7]: 17% | Total Cell Count [7]: 250 | Population Apoptotic (%) [8]: 48% | Population Fragmented Nuclei (%) [8]: 11% | Population Healthy Nuclei (%) [8]: 63% | Population Membrane Permeable-Phenotype (%) [8]: 8% | Population Mitochondria Different-Phenotype (%) [8]: 12% | Population Mitotic Cells (%) [8]: 51% | Population Pyknosed Nuclei (%) [8]: 24% | Population Tubulin-Different-Phenotype (%) [8]: 18% | Total Cell Count [8]: 62 | Population Apoptotic (%) [9]: 47% | Population Fragmented Nuclei (%) [9]: 3% | Population Healthy Nuclei (%) [9]: 91% | Population Hoechst High Intensity Objects (%) [9]: 2% | Population Membrane Permeable-Phenotype (%) [9]: 3% | Population Mitochondria Different-Phenotype (%) [9]: 9% | Population Mitotic Cells (%) [9]: 52% | Population Normal (%) [9]: 97% | Population Pyknosed Nuclei (%) [9]: 5% | Population Tubulin-Different-Phenotype (%) [9]: 21% | Total Cell Count [9]: 106 | Population Apoptotic (%) [10]: 16% | Population Fragmented Nuclei (%) [10]: 2% | Population Hoechst High Intensity Objects (%) [10]: 3% | Population Membrane Permeable-Phenotype (%) [10]: 2% | Population Mitochondria Different-Phenotype (%) [10]: 20% | Population Mitotic Cells (%) [10]: 83% | Population Normal (%) [10]: 96% | Population Pyknosed Nuclei (%) [10]: 6% | Population Tubulin-Different-Phenotype (%) [10]: 23% | Total Cell Count [10]: 67 | Population Apoptotic (%) [11]: 70% | Population Fragmented Nuclei (%) [11]: 16% | Population Healthy Nuclei (%) [11]: 60% | Population Hoechst High Intensity Objects (%) [11]: 7% | Population Membrane Permeable-Phenotype (%) [11]: 10% | Population Mitochondria Different-Phenotype (%) [11]: 6% | Population Mitotic Cells (%) [11]: 30% | Population Normal (%) [11]: 92% | Population Pyknosed Nuclei (%) [11]: 22% | Population Tubulin-Different-Phenotype (%) [11]: 16% | Total Cell Count [11]: 381 | Population Apoptotic (%) [12]: 87% | Population Fragmented Nuclei (%) [12]: 14% | Population Healthy Nuclei (%) [12]: 73% | Population Hoechst High Intensity Objects (%) [12]: 4% | Population Membrane Permeable-Phenotype (%) [12]: 31% | Population Mitochondria Different-Phenotype (%) [12]: 29% | Population Mitotic Cells (%) [12]: 12% | Population Normal (%) [12]: 95% | Population Pyknosed Nuclei (%) [12]: 11% | Population Tubulin-Different-Phenotype (%) [12]: 35% | Total Cell Count [12]: 93
